# Compounds with a hit are over-represented: about 4.8% of the library has one in this group of screens.
# UCH37 DUB inh: inhibitors of human UCH37 deubiquitinase, primary screen, biochemical, Ub-AMC cleavage, fluorescence | Ubiquitin carboxyl-terminal hydrolase isozyme L5 (Homo sapiens), Q9Y5K5 | purified proteasome/UCH37 | inhibition, % (test concentration not listed) | actives 0.33% (n = 330,000);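 active = mean inhibition over replicate wells above about 20%, limit read from the data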;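 also: 0% = compound-free wells with enzyme and 100% = wells lacking proteasome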
#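 Material: Human UCH37 enzyme supplied as purified proteasome complex | Schedule: 30 min compound-proteasome preincubation then 25 min substrate reaction, room temperature | Detection: AMC fluorescence from Ub-AMC cleavage, excitation 355 nm, emission 460 nm | Benchmarks: Wells without proteasome as full block, compound-free enzyme plus substrate as uninhibited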
# Calb FLC: C. albicans growth inhibition with fluconazole, primary screen, CaCi-2 strain, Alamar Blue fluorescence; C. albicans CaCi-2 + fluconazole, 48 h; actives 0.57% (n = 300,000); growth inhibition, % (test concentration not listed);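 active = growth inhibition above about 58% in most replicates, limit read from the data, passing the limit was not always enough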;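 also: all wells also contain fluconazole at 8 µg/ml as a sub-toxic cotreatment; 0% = median of DMSO wells and 100% = median of geldanamycin control wells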
# NLRP3 yeast inh: NALP3 inflammasome inhibitors in reconstituted yeast, primary screen, luminescence, uHTS. Yeast reconstituted NLRP3/ASC/caspase-1, beta-gal luminescence, 24 h. actives 0.39% (n = 330,000). inhibition, % at 10 µM;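 active = inhibition of 50% or more; inactive = inhibition below 50%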;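 also: plate controls were induced DMSO wells for no effect and uninduced yeast grown without galactose for full effect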
# ATG4B inh: ATG4B protease inhibitors, primary screen, biochemical, fluorescence, uHTS; Cysteine protease ATG4B (Homo sapiens), Q9Y4P1; ATG4B cleavage of LC3-PLA2, NBD-HPC fluorescence, 1 h; inhibition, % at 8.33 µM; actives 0.51% (n = 340,000); AID 504462, 2011; in the data active = inhibition above about 40%
# Target sequence (Q9Y4P1 whole entry, looked up): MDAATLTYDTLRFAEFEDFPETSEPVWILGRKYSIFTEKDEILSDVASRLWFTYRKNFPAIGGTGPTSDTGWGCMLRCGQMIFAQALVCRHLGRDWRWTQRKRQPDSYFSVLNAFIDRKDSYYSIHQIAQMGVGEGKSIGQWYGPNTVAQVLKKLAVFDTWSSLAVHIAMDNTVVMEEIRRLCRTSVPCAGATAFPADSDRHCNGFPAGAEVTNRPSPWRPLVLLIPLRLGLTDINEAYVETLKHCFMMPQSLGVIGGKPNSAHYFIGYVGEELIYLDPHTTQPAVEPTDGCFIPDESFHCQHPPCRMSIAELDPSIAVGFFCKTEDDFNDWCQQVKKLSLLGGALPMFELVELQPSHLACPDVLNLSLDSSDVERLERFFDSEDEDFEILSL
# NALP1 inh: NALP1 inflammasome inhibitors in reconstituted yeast, colorimetric, S. cerevisiae, triplicate retest; S. cerevisiae NALP1/ASC/caspase-1 growth, X-gal OD620, 72 h; actives 0.61% (n = 280,000); inhibition, % at 10 µM; in the data active = inhibition mostly above about 24%, no sharp cut-off; inactive = mostly below about 32%
# ALR inh: inhibitors of human ALR sulfhydryl oxidase, primary screen, biochemical, H2O2 detection, HRP-luminol luminescence, single point. FAD-linked sulfhydryl oxidase ALR (Homo sapiens), P55789. inhibition, % (no concentration beside the values). purified ALR, DTT oxidation. actives 3.8% (n = 290,000);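 active = mean replicate inhibition above about 79%, with every replicate also reaching it, limit read from the data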
# Target sequence (P55789 whole entry, looked up): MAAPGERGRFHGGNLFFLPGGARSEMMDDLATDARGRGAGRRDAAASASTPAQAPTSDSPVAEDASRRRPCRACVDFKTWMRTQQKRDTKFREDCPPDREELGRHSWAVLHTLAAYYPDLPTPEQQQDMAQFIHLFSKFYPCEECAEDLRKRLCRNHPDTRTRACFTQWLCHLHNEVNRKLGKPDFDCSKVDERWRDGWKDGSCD
# ATG4B conf: ATG4B protease inhibitors, retest, confirmation, biochemical, fluorescence, single concentration. actives 92% (n = 320). shares compounds with ATG4B inh. ATG4B protease fluorescent substrate cleavage assay. AID 504757, 2011. inhibition, % at 8.33 µM; in the data active = inhibition above about 39%
# PLA2 ctr: PLA2 enzyme inhibition, counter-screen for ATG4B inhibitor project, biochemical, single concentration, uHTS hits. inhibition, % at 8.33 µM. AID 588402, 2011. actives 66% (n = 1,600). purified PLA2, NBD-C6-HPC fluorescence, 45 min. shares compounds with ATG4B inh; in the data active = inhibition above about 50%
# The depositor's hits bear a star; . = not tested or not shown.
SMILES,UCH37 DUB inh,Calb FLC,NLRP3 yeast inh,ATG4B inh,NALP1 inh,ALR inh,PLA2 ctr,others
CCON=CC1=C(O)C(C(=O)OC)C(C)(C)CC1=O (configuration not stated),-0.9,.,.,.,.,.,.,
Cc1sc2nc3c(SC(C)C(=O)O)cc(C(=O)c4ccccc4O)cn3c(=O)c2c1C (configuration not stated),14.7,-19.1,.,52.1*,26.0,8.2,53.3*,
CC(=O)c1cccc(NC(=O)NC2CCCc3ccccc32)c1 (configuration not stated),4.6,25.4,18.8,52.6*,-30.3,-3.5,66.9*,
Fc1ccc(C2c3[nH]c4ccccc4c3CCN2Cc2cccn2-c2ncccn2)cc1 (configuration not stated),0.1,-20.7,21.8,40.8*,15.0,-1.7,36.2,ATG4B conf=70.3*
C/C(=C/CCC(C)[C@H]1CC[C@@]2(C)C3=C(CC[C@]12C)[C@@]1(C)CCC(=O)C(C)(C)[C@@H]1CC3)C(=O)O (some centres not stated),.,-7.1,.,46.0*,28.0,-0.6,29.2,ATG4B conf=79.0*
O=C(Nc1nnc(-c2ccc3c(c2)CCCC3)o1)C1CCCCC1,5.1,-4.9,14.0,-1.6,6.0,.,.,
C(=NNC(=Nc1ccccc1)c1ccccn1)c1ccccn1,2.2,.,.,.,.,.,.,
Cc1cccc(-n2c(SCc3ccc(C#N)cc3)nnc2-c2c[nH]c3ccccc23)c1,2.2,4.9,-3.7,50.6*,24.4,-12.0,59.3*,
CC(C(=O)N(C)C1CCS(=O)(=O)C1)N1C(=O)/C(=C/c2ccco2)SC1=S (configuration not stated),7.7,-6.6,11.4,-8.6,-17.1,-66.6,.,
O=C1NC(=O)/C(=C/c2ccccc2Oc2ccc(Cl)cc2)S1,-0.9,78.9*,-15.8,48.5*,25.4,-7.6,26.9,ATG4B conf=58.9*
CCN(CC)c1ccc(/C=N/NC(=S)NCc2ccccc2)c(O)c1,.,36.7,19.1,49.2*,25.8,42.7,37.0,
COc1cc(C=NN(C)c2ccccc2)cc(Cl)c1O,6.1,.,.,.,.,.,.,
O=C(CSCc1c(Cl)cccc1Cl)Nc1ccccc1-c1ccccc1,4.9,-6.3,.,74.1*,33.6,-7.6,79.5*,
Cc1ccc(NC(=S)NCc2ccccc2)cc1S(=O)(=O)N1CCCCC1,0.1,-9.4,9.8,56.5*,26.4,-9.7,75.4*,
C=CCc1ccccc1OCC(=O)NNC(=S)NCc1ccccc1,2.5,-1.6,16.9,68.7*,-2.6,0.9,68.8*,
OC(CN1CCN(c2ccccn2)CC1)Cn1c2ccc(Cl)cc2c2cc(Cl)ccc21 (configuration not stated),1.9,10.4,30.8,-8.4,-1.7,-11.5,.,
CC(=NOCC(=O)Nc1ccc(C)cc1C)c1cccs1,4.7,.,.,.,.,.,.,
O=S(=O)(c1cnccc1N1CCN(N=Cc2ccc(Br)cc2)CC1)N1CCCCC1,2.3,.,.,.,.,.,.,
CC1CC(C)CN(C(=O)C2CCN(S(=O)(=O)c3ccc4c(c3)CC(C)N4C(=O)C3CC3)CC2)C1 (configuration not stated),-0.3,3.0,-11.0,43.2*,4.4,-1.9,46.2,ATG4B conf=59.9*
CC(C)(C)n1ncc2c(=O)n(Cc3ccccc3Br)cnc21,2.4,.,5.9,40.6*,.,-1.1,42.5,ATG4B conf=68.6*
O=C(O)CSCCc1ccccn1,3.6,0.6,16.7,-3.0,4.2,-4.6,.,
CCOC(=O)c1c(NS(=O)(=O)c2ccc(Br)cc2)sc2c1CCC2,3.8,16.6,-2.2,46.0*,.,63.3,56.7*,
CCc1ccccc1NC(=S)NC1CC2CCCC(C1)N2Cc1cccs1 (configuration not stated),2.5,-29.9,24.2,48.2*,20.3,15.9,47.9,
Cc1ccc2c(c1)C(c1ccncc1)=NNC(c1ccc(F)cc1)=N2,2.8,-6.2,-2.2,-6.2,13.0,-1.4,.,
COc1ccc(/C=C/C(=O)Oc2ccc(C=NNC(=O)c3ccncc3)cc2)cc1,-0.1,.,.,.,.,.,.,
SMILES,UCH37 DUB inh,Calb FLC,NLRP3 yeast inh,ATG4B inh,NALP1 inh,ALR inh,PLA2 ctr,others
O=c1[nH]c2ccc(NC(=NS(=O)(=O)c3ccccc3)c3ccccc3)cc2[nH]1,0.6,.,.,.,.,.,.,
Cc1c(NC(=O)c2ccccc2NC(=O)COc2ccccc2)cccc1C(=O)O,2.3,-11.0,5.1,40.1*,4.6,.,-14.1,
COc1ccc(OC)c(NC(=O)c2cc3c(=O)n4ccccc4nc3n2C)c1,-42.9,12.0,9.4,6.6,-3.2,.,.,
O=C(CSc1n[nH]c(-c2cccnc2)n1)Nc1cccc(Cl)c1,0.3,0.3,3.1,-1.9,11.9,-7.8,.,
O=C1O[C@@H](C(O)CO)C(O)=C1O (some centres not stated),1.2,.,.,.,.,.,.,
COc1ccc(-c2ccc(SCC(=O)c3cccs3)nn2)cc1,3.3,-26.1,-75.3,5.3,4.6,36.1,.,
COc1ccc(Cl)cc1C(=O)Nc1ccncc1,4.8,36.0,28.7,1.5,14.5,-8.9,.,
O=C(CN1C(=O)/C(=C/c2ccco2)SC1=S)Nc1ccc(C(=O)O)c(O)c1,10.1,3.6,18.5,61.6*,0.5,12.3,20.1,ATG4B conf=57.4*
COc1ccc(C(=O)NC(=O)COC(=O)CCS(=O)(=O)c2ccc(C)cc2)cc1,0.5,.,-0.9,6.5,.,.,.,
Cc1ccn2c(C(=O)NN=Cc3ccc4c(c3)OCO4)c(C)nc2c1,5.6,.,.,.,.,.,.,
CCOC(=O)c1c(NC(C)=O)sc2c(OC)c(Br)ccc12,5.3,-3.6,0.8,6.5,5.5,-1.8,.,
Cc1ccc(N(CC(=O)NCc2ccc(F)cc2)C(=O)c2snc(C(N)=O)c2N)cc1C,-112.3,-8.7,23.5,59.7*,29.8,.,56.9*,
Cc1ccccc1-c1nsc(SCC(=O)NCc2ccc3c(c2)OCO3)n1,-1.2,-39.8,24.7,41.5*,32.3,-10.5,-4.6,
O=C1N[C@@H](c2ccccc2)COC(=O)[C@@H](Cc2ccc(F)cc2)C/C=C\C[C@@H]1CC(=O)N(CCO)Cc1ccccc1,-1.1,.,7.6,50.0*,.,2.3,54.0*,
CCOc1ccc2c(c1)C(c1ccccc1)=NNC(c1ccccc1)=N2,2.5,-0.8,3.8,74.8*,-1.1,5.1,72.2*,

# Source: PubChem BioAssay
